From PubChem BioAssay
Rows were chosen to be rich in hits. Some 1.9% of all compounds tested hit in one or more screens of this group.
Rce1 inhib – blocks yeast Ras-converting enzyme. calls only. yeast membranes, quenched prenylated peptide cleavage fluorescence. Q03530. actives 0.27% (n = 290,000);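 active means fall in fluorescence gain of 50% or more versus controls, with final raw signal at or below 3038400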;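 further: plate controls were neutral control wells for no effect and wells lacking membranes for full effect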
Yeast superoxide – caloric restriction mimetics inhibiting age-related superoxide in yeast; S. cerevisiae aged cells, superoxide DHE fluorescence; hits give low values; superoxide response (% of plate mean), % at 10 µM; actives 0.18% (n = 330,000); AID 2690;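 active means superoxide response under a set limit, about three screen SD below normal, cut at about 65% in these data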;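 further: yeast aged for seven days with compound at 30 °C before DHE staining; 100% = average MFI of all compound-treated wells on the plate with controls excluded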
NR1D1 modulator – modulates human Rev-erb alpha binding to DNA. Rev-erbα–FITC-DNA binding, fluorescence polarization, 90 min. P20393. activity, % at 10 µM. AID 1259318. actives 0.79% (n = 370,000);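 active means activity above about 14%, limit read from the data; passing the limit was not always enough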;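 further: 0% = DMSO wells with 35 nM protein and 100% = DMSO wells with 750 nM protein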
beta cell repl – induces beta-cell replication in MIN6 cells | proliferation, % at 10 µM | AID 2380 | actives 0.29% (n = 330,000) | MIN6 cells proliferation, ATPlite luminescence, 48 h; cells starved in 0.2% serum; 100% = growth in 10% serum;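 active means compounds whose signal lies at least 3.5 SD above the mean of all wells on their plate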;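 further: 0% = DMSO-treated cells in low-serum medium and 100% = 10% serum control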
UCH37 inh – inhibitors of human deubiquitinating enzyme UCH37; Q9Y5K5; purified proteasome/UCH37, Ub-AMC cleavage fluorescence; inhibition, % (no concentration beside the values); actives 0.33% (n = 330,000); AID 588478;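 active means mean inhibition over replicate wells above about 20%, limit read from the data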;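 further: 0% = compound-free wells with enzyme and 100% = wells lacking proteasome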
Target sequence (Q9Y5K5 whole entry, looked up): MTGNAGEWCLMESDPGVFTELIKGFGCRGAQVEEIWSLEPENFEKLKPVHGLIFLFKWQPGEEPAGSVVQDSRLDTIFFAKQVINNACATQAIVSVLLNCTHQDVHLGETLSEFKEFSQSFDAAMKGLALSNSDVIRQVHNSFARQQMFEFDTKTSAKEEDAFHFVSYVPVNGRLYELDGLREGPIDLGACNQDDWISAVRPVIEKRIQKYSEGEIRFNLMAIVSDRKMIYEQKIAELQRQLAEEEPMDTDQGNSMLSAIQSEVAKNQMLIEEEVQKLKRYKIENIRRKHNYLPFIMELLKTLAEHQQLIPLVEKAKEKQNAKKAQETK
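system = Proteasome-associated human UCH37 deubiquitinase | amount = 0.15 nM proteasome as dispensed | medium = pH 7.4 Tris-HCl (50 mM) with ovalbumin, ATP-MgCl2, DTT | incubation = 30 min preincubation with enzyme, 25 min cleavage at room temperature | detection = AMC fluorescence 355/460 nm | read-out basis = percent inhibition | controls = no-proteasome and no-compound wells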
PG9 Ab binder – PG9 antibody binding by small molecule | TR-FRET gp120-PG9 antibody binding | inhibition, % at 6.7 µM | actives 0.43% (n = 360,000) | AID 624416; in the data active means inhibition above about 8.5%
The depositor's hits bear a star.

How did CC(C)CC(=O)Nc1nc(-c2ccc(S(=O)(=O)N3CCOCC3)cc2)cs1 do in these assays?
Rce1 inhib: inactive; NR1D1 modulator: -4.4; beta cell repl: -4.3; UCH37 inh: 1.3; PG9 Ab binder: 1.1

How did Cc1csc(NC(=O)c2ccccc2O)n1 do in these assays?
Rce1 inhib: active; Yeast superoxide: 85.0; NR1D1 modulator: -0.3; beta cell repl: -4.1; UCH37 inh: -49.0; PG9 Ab binder: -3.2

Results for N#CCSc1nnc(-c2sc3ccccc3c2Cl)o1 ?
Rce1 inhib: inactive; Yeast superoxide: 121.7; NR1D1 modulator: -3.2; beta cell repl: -3.2; UCH37 inh: 0.6; PG9 Ab binder: -2.6

How did O=C(Nc1cc(S(=O)(=O)N2CCCCC2)ccc1Cl)c1ccccc1NS(=O)(=O)c1ccc(F)cc1 do in these assays?
Rce1 inhib: active; Yeast superoxide: 102.9; NR1D1 modulator: -0.6; UCH37 inh: -59.8; PG9 Ab binder: -2.0

What do the screens show for `CCOC(=O)C1=C(C)OC(N)=C(C#N)C1c1cc2c(cc1[N+](=O)[O-])OCO2` (centres undefined)?
Rce1 inhib: active; Yeast superoxide: 150.8; NR1D1 modulator: -2.9; beta cell repl: -3.3; UCH37 inh: -15.0; PG9 Ab binder: -3.3

How did CC(C)(C)OC(=O)N1CCC(NC(=O)c2nc[nH]c2C(=O)N2CCc3ccccc3C2)CC1 do in these assays?
Yeast superoxide: 115.5; NR1D1 modulator: 1.0; beta cell repl: -3.5; UCH37 inh: 29.0*; PG9 Ab binder: -0.6

How did NC(=NOC(=O)CCCc1ccccc1)c1cccc([N+](=O)[O-])c1 do in these assays?
UCH37 inh: 0.5

How did Brc1cc2c(cc1C=NNc1nc3ccccc3s1)OCO2 do in these assays?
UCH37 inh: -1.5

What do the screens show for `O=C(CCC(=O)OCC(=O)c1ccc(-c2ccccc2)cc1)Nc1cccc(Cl)c1`?
Rce1 inhib: inactive; Yeast superoxide: 99.9; NR1D1 modulator: 4.6; beta cell repl: 2.1; UCH37 inh: 3.2; PG9 Ab binder: 9.0*

Results for CCOP(=O)(OCC)c1nc(-c2cccc([N+](=O)[O-])c2)oc1N1CCCCC1 ?
Rce1 inhib: inactive; Yeast superoxide: 90.5; NR1D1 modulator: -3.0; beta cell repl: 2.0; UCH37 inh: 5.6; PG9 Ab binder: -0.2

How did O=C(NN=Cc1cccs1)c1cc(C2CC2)nc2ccccc12 do in these assays?
UCH37 inh: 1.8

Results for CCC(=NNC(=O)c1cc(C2CC2)[nH]n1)c1ccccc1 ?
UCH37 inh: 1.4

What do the screens show for `Cc1cc2ncn(N=Cc3ccc(-c4ccccc4)o3)c2cc1C`?
UCH37 inh: -4.6

How did O=C(NN=CC1CC=CCC1)c1ccc(Cl)cc1O (centres undefined) do in these assays?
UCH37 inh: -50.2

Results for CSc1ccc(/C=C/C(=O)OCC(=O)NC(C)C)cc1 ?
Rce1 inhib: active; Yeast superoxide: 105.6; NR1D1 modulator: -3.7; beta cell repl: -3.8; UCH37 inh: -257.1; PG9 Ab binder: 0.1

Results for Cc1ccc(N=Cc2c(O)n(C)c(=O)n(C)c2=O)nc1 ?
Rce1 inhib: active; Yeast superoxide: 74.3; NR1D1 modulator: 4.7; beta cell repl: -2.7; UCH37 inh: 7.3; PG9 Ab binder: -1.4

What do the screens show for `CCOC(=O)c1sc2nc(C3CC3)cc(-c3ccc(F)cc3)c2c1N`?
Rce1 inhib: active; Yeast superoxide: 111.5; NR1D1 modulator: -2.1; beta cell repl: -4.9; UCH37 inh: -196.6; PG9 Ab binder: 1.5

What do the screens show for `CCOC(=O)[C@@H]1[C@H]2COc3ccc(Br)cc3[C@@H]2N2C(=O)N(c3ccc(F)cc3)C(=O)[C@@]12C`?
Yeast superoxide: 117.7; NR1D1 modulator: 11.6; beta cell repl: -0.3; UCH37 inh: 20.4*; PG9 Ab binder: -0.3
